Laboratory results published in PubChem BioAssay AID493050 (Broad Institute, 2011).
Where “and” joins values, the source holds several entries; their conditions need not be identical. Identical values can stand only once. Calls of active or inactive are those of the source.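 How the source made its calls: active means viability falling with dose, half-maximal potency at or under ten times the top valid dose; inconclusive means flat partial loss of viability, or an unreliable curve fit; inactive means the rest, including a rising signal.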

Tests used:
[1] = test system: DRD (HRASV12 BJ) fibroblasts viability, Alamar Blue, 48 h; experiment: DRD BJ cell killing, Ras synthetic lethality – DRD BJ fibroblasts, HRASV12, dry powder, set 2, dose response (AID 493050)
Summary of the method: (§1)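 Times: 48 h compound treatment, ~16 h dye incubation / Test system: DRD BJ fibroblasts expressing SV40 ST, dn-p53, cyclin D1, CDK4mut, HRASV12 / Quantity: 1000 cells per well / Signal: Alamar Blue fluorescence at 544/590 nm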

[2] = as above; conditions: DRD (HRASV12 BJ) fibroblasts viability, Alamar Blue, 48 h
Summary of the method: as §1

SMILES	AC50 [1]	activity change, negative = viability loss ([2]; at 48 µM (top of the series))	also measured
O=C(c1ccc([N+](=O)[O-])o1)N1CCN(C(c2ccc(F)cc2)c2ccc(F)cc2)CC1	13.1 µM	–	–
COc1ccccc1N1CCN(C(=O)c2noc(C)c2[N+](=O)[O-])CC1	–	–	activity change, negative = viability loss ([2]; at 68 µM (top of the series)): 0.386% (inactive)
Cc1onc(C(=O)N2CCN(C(c3ccncc3)c3ccncc3)CC2)c1[N+](=O)[O-]	–	1.3% (inactive)	–
Cc1onc(C(=O)N2CCN(C(c3ccc(F)cc3)c3ccc(F)cc3)CC2)c1[N+](=O)[O-]	0.226 µM	–	–
CC(C)c1onc(C(=O)N2CCN(C(c3ccccc3)c3ccccc3)CC2)c1[N+](=O)[O-]	–	4.37% (inactive)	–
Cc1ccc(C(=O)N2CCN(C(c3ccccc3)c3ccccc3)CC2)c([N+](=O)[O-])c1	–	15.7% (inactive)	–
Cc1onc(C(=O)N2CCN(C(c3ccccc3)c3ccccc3)CC2)c1C	–	10.5% (inactive)	–
COc1ccc(C(c2ccc(OC)cc2)N2CCN(C(=O)c3ccc([N+](=O)[O-])o3)CC2)cc1	8.37 µM	–	–
O=[N+]([O-])c1ccc(CN2CCN(C(c3ccccc3)c3ccccc3)CC2)o1	–	-0.32% (inactive)	–
Cc1onc(C(=O)N2CCN(C(c3ccccc3)c3ccccc3)CC2)c1Br	–	8.89% (inactive)	–
Cc1onc(C(=O)N2CCN(C(c3ccc(Cl)cc3)c3ccc(Cl)cc3)CC2)c1[N+](=O)[O-]	0.107 µM	–	–
Cc1onc(C(=O)N2CCN(C(c3ccccc3)c3ccccc3)CC2)c1N	–	1.23% (inactive)	–
Cc1onc(C(=O)N2CCN(C(c3ccccc3)c3ccccc3)CC2)c1NS(C)(=O)=O	–	2.79% (inactive)	–
Cc1cc(C(=O)N2CCN(Cc3ccccc3)CC2)no1	–	–	activity change, negative = viability loss ([2]; at 68 µM (top of the series)): -2.15% (inactive)
O=C(c1ccc([N+](=O)[O-])o1)N1CCCN(C(c2ccccc2)c2ccccc2)CC1	46.5 µM	–	–
Cc1onc(C(=O)NCCNC(c2ccccc2)c2ccccc2)c1[N+](=O)[O-]	16 µM	–	–
O=C(NCCNC(c1ccccc1)c1ccccc1)c1ccc([N+](=O)[O-])o1	8.27 µM	–	–
O=C(c1noc2ccccc12)N1CCN(C(c2ccccc2)c2ccccc2)CC1	–	4.79% (inactive)	–
Cc1oc(C)c(C(=O)N2CCN(C(c3ccccc3)c3ccccc3)CC2)c1C	–	11.7% (inactive)	–
Cc1onc(C(=O)N2CCN(C(c3ccccc3)c3ccccc3)CC2)c1[N+](=O)[O-]	4.75 µM and 1.71 µM	–	–
Cc1onc(C(=O)N2CCCN(C(c3ccccc3)c3ccccc3)CC2)c1[N+](=O)[O-]	1.1 µM	–	–
Cc1onc(C(=O)N2CCOCC2)c1[N+](=O)[O-]	–	–	activity change, negative = viability loss ([2]; at 68 µM (top of the series)): 4.86% (inactive)
COc1ccc(C(c2ccc(OC)cc2)N2CCN(C(=O)c3noc(C)c3[N+](=O)[O-])CC2)cc1	1.85 µM	–	–
Cc1onc(C(=O)NCc2ccc(F)cc2)c1[N+](=O)[O-]	–	–	activity change, negative = viability loss ([2]; at 68 µM (top of the series)): 0.881% (inactive)
CCOC(=O)N1CCN(C(=O)c2noc(C)c2[N+](=O)[O-])CC1	–	–	activity change, negative = viability loss ([2]; at 68 µM (top of the series)): 6.53% (inactive)
CC(=O)Nc1c(C(=O)N2CCN(C(c3ccccc3)c3ccccc3)CC2)noc1C	–	5.57% (inactive)	–
Cc1onc(C(=O)N2CCN(C(c3ccccn3)c3ccccn3)CC2)c1[N+](=O)[O-]	–	3.35% (inactive)	–
O=C(c1ccc([N+](=O)[O-])o1)N1CCN(C(c2ccccc2)c2ccccc2)CC1	19.4 µM	–	–
Cc1onc(C(=O)N2CCN(C(c3ccccc3)c3ccc(Cl)cc3)CC2)c1[N+](=O)[O-] (centres undefined)	0.21 µM	–	–
